In ChEMBL document CHEMBL1124458, “Electrophilic derivatives of purines as irreversible inhibitors of A1 adenosine receptors” (J Med Chem, 1989):

Assays:
Adenosine A2 receptor [1] = target: T1, Adenosine A2 receptor (Rattus norvegicus, UniProt P29276+P30543); assay: Inhibition of [3H]N-ethyladenosine-5'-uronamide binding to Adenosine A2 receptor of rat striatal membrane
[2] = target: T2, Adenosine receptors; A1 & A2 (Rattus norvegicus) (UniProt P29276+P25099+P30543); assay: Selectivity ratio between Ki for adenosine A2 and A1 receptors; assay type: protein assay
Adenosine receptor A1 [3] = target: T3, Adenosine receptor A1 (Rattus norvegicus, UniProt P25099); assay: Affinity for adenosine A1 receptor using [3H]N6-(phenylisopropyl)adenosine (R)-[3H]-PIA as a radioligand in rat brain.; assay type: tissue-based
T3 sequence (P25099 whole entry): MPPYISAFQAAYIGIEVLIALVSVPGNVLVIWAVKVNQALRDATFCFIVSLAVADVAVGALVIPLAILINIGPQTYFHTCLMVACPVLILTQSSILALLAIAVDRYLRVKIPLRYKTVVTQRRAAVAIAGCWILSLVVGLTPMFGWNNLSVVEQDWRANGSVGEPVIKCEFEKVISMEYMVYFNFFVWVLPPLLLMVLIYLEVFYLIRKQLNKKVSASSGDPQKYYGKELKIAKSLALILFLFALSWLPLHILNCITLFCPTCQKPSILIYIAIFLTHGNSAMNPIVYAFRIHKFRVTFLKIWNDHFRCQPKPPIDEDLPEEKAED

[4] = target: T4, Adenosine receptor A1 (Rattus norvegicus) (UniProt P25099); assay: Inhibition of [125I]-APNEA binding to adenosine A1 receptor of rat brain at 50 nM
T4 sequence (whole entry): T3 sequence (P25099 whole entry)
Procedure, shortened: (§1)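 Adenosine deaminase-treated rat cerebral cortex membranes were exposed to the ligand for 45 min at 37 °C. They were washed three times, held in buffer with 10⁻⁴ M IBMX for 18 h at 25 °C, washed and re-treated with deaminase. Residual sites were measured by 125I-APNEA saturation (0.1–2.5 nM) against untreated membranes carried through the same procedure.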

Adenosine receptor A1 [5] = target: T5, Adenosine receptor A1 (Bos taurus, UniProt P28190); assay: Affinity for Adenosine A1 receptor using [125I]APNEA in calf brain.
T5 sequence (P28190 whole entry): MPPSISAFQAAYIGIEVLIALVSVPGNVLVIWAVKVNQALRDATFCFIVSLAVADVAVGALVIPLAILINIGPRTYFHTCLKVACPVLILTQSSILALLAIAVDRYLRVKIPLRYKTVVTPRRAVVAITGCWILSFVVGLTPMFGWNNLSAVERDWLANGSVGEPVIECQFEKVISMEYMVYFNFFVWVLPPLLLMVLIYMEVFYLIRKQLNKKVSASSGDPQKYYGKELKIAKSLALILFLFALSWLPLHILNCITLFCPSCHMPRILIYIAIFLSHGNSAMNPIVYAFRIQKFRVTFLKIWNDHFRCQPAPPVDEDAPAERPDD
Procedure, shortened: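 Bovine cerebral cortex membranes were pretreated with adenosine deaminase (0.5 unit/mL, 20 min, 37 °C). Membranes (40 µg) were incubated with 125I-APNEA and competitor for 1 h at 37 °C. Separation was by dilution in cold Tris-HCl/MgCl2/EDTA buffer, pH 8.26, with 0.02% Chaps, then glass-filter filtration and gamma counting. Nonspecific binding was defined with 10⁻⁵ M (R)-PIA.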

Adenosine receptor A1 [6] = target: T3, Adenosine receptor A1; assay: Affinity for adenosine A1 receptor using [3H]-N6 -(phenylisopropyl)-adenosine (R)-[3H]-PIA in rat brain.; assay type: tissue-based
Procedure, shortened: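 Rat cerebral cortex membranes were incubated with 1 nM (R)-[3H]PIA and a range of competitor concentrations. Each point was run in triplicate, in at least three separate experiments.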

[7] = target: T4, Adenosine receptor A1 (Rattus norvegicus); assay: Percentage inhibition of [125I]-APNEA binding to adenosine A1 receptor from rat brain after 45 min incubation at 50 nM; procedure, shortened: as §1
[8] = target: T2, Adenosine receptors; A1 & A2 (Rattus norvegicus); assay: Relative affinities for Adenosine A2 and Adenosine A1 receptors; assay type: protein assay
Adenosine A2 receptor [9] = target: T1, Adenosine A2 receptor; assay: Inhibitory affinity for Adenosine A2 receptor using [3H]N-ethyladenosine-5'-uronamide; assay type: protein assay

| Ki (Adenosine receptor A1 [3]) | inhibition [4] | Compound | further results |
| --- | --- | --- | --- |
|  | 9% | CCCn1c(=O)c2nc(-c3ccc(OCC(=O)NCCNC(=O)CNC(=O)CCCN4C(=O)C=CC4=O)cc3)[nH]c2n(CCC)c1=O |  |
| 15.5 nM |  | CCCn1c(=O)c2nc(-c3ccc(OCC(=O)NCCN=C(S)Nc4ccc(F)cc4)cc3)[nH]c2n(CCC)c1=O |  |
| 8.37 nM | 21% | O=C(Cc1ccc(Nc2ncnc3c2ncn3C2O[C@H](CO)[C@@H](O)[C@H]2O)cc1)ON1C(=O)CCC1=O (some centres undefined) |  |
|  | 32% | CCCn1c(=O)c2nc(-c3ccc(OCC(=O)NCCNC(=O)CCCCCCC(=O)ON4C(=O)CCC4=O)cc3)[nH]c2n(CCC)c1=O | Ki (Adenosine A2 receptor [1]): 207 nM |
|  | 15% | CCCn1c(=O)c2nc(-c3ccc(OCC(=O)NCCNC(=O)c4ccc(CBr)cc4)cc3)[nH]c2n(CCC)c1=O |  |
| 9.6 nM | 44% | O=C(Cc1ccc(Nc2ncnc3c2ncn3C2O[C@H](CO)[C@@H](O)[C@H]2O)cc1)Nc1ccc(CC(=O)ON2C(=O)CCC2=O)cc1 (some centres undefined) |  |

Second part, the molecule before the results:

| Compound | Ki (Adenosine receptor A1 [3]) | inhibition [4] | further results |
| --- | --- | --- | --- |
| CCCn1c(=O)c2nc(-c3ccc(OCC(=O)NCCN=C(S)Nc4ccc(S(=O)(=O)[O-])cc4)cc3)[nH]c2n(CCC)c1=O.[Na+] | 367 nM |  | Ki (Adenosine A2 receptor [1]): 1450 nM; Ratio [2]: 3.95 |
| O=C(Cc1ccc(NC(=O)Cc2ccc(Nc3ncnc4c3ncn4C3O[C@H](CO)[C@@H](O)[C@H]3O)cc2)cc1)NCCN=C=S (some centres undefined) | 4.5 nM |  | Ki (Adenosine receptor A1 [5]): 4.2 nM |
| O=C(Cc1ccc(NC(=O)Cc2ccc(Nc3ncnc4c3ncn4C3O[C@H](CO)[C@@H](O)[C@H]3O)cc2)cc1)NCC/N=C(\S)Nc1ccc([N+](=O)[O-])cc1 (some centres undefined) | 1.97 nM |  |  |
| CCCn1c(=O)c2[nH]c(-c3ccc(OCC(=O)NCCNC(=O)Cc4ccc(NC(=S)Nc5ccc(N=C=S)cc5)cc4)cc3)nc2n(CCC)c1=O | 25 nM |  |  |
| CCCn1c(=O)c2nc(-c3ccc(OCC(=O)NCCN=C(S)Nc4ccc(OC)cc4)cc3)[nH]c2n(CCC)c1=O | 33.2 nM |  |  |
| Cc1ccc(NC(=S)NCCNC(=O)Cc2ccc(NC(=O)Cc3ccc(Nc4ncnc5c4ncn5C4O[C@H](CO)[C@@H](O)[C@H]4O)cc3)cc2)cc1 (some centres undefined) | 3.72 nM |  |  |
| N#Cc1ccc(N/C(S)=N/CCNC(=O)Cc2ccc(NC(=O)Cc3ccc(Nc4ncnc5c4ncn5C4O[C@H](CO)[C@@H](O)[C@H]4O)cc3)cc2)cc1 (some centres undefined) |  |  | Ki (Adenosine receptor A1 [6]): 2.66 nM |
| CCCn1c(=O)c2nc(-c3ccc(OCC(=O)NCCNC(=O)CCSSc4ccccn4)cc3)[nH]c2n(CCC)c1=O |  | 3% |  |
| CCCn1c(=O)c2nc(-c3ccc(OCC(=O)NCCNS(=O)(=O)c4cccc(S(=O)(=O)Cl)c4)cc3)[nH]c2n(CCC)c1=O |  |  | inhibition [7]: 23%; Ki (Adenosine A2 receptor [1]): 105 nM; Ratio [8]: 42 |
| O=C(Cc1ccc(NC(=O)Cc2ccc(Nc3ncnc4c3ncn4C3O[C@H](CO)[C@@H](O)[C@H]3O)cc2)cc1)NCCNC(=S)Nc1ccc(N=C=S)cc1 (some centres undefined) | 0.469 nM |  |  |
| CCCn1c(=O)c2[nH]c(-c3ccc(OCC(=O)NCCNC(=S)Nc4ccc(C#N)cc4)cc3)nc2n(CCC)c1=O | 16.6 nM |  |  |
| CCCn1c(=O)c2nc(-c3ccc(OCC(=O)NCCN=C(S)Nc4ccc([N+](=O)[O-])cc4)cc3)[nH]c2n(CCC)c1=O | 15.9 nM |  |  |
| CCCn1c(=O)c2nc(-c3ccc(OCC(=O)NCCNC(=O)C/N=C(\S)Nc4ccc(N=C=S)cc4)cc3)[nH]c2n(CCC)c1=O |  | 50% | Ki (Adenosine A2 receptor [9]): 472 nM; Ratio [8]: 69 |
